Compound activity (PubChem BioAssay)
Compounds with a hit are over-represented: about 2.5% of the library has one in this group of screens.
Pemphigus Ab inh – inhibitors of pemphigus antibody binding to DSG3, primary screen, biochemical, bead-based, flow cytometry, scFv-GFP; Desmoglein-3 (Homo sapiens), P32926; DSG3-coupled beads, scFv-anti-DSG3-GFP binding; hits give low values; binding (percent of control), % at 10 µM; hit rate 0.48% among 310,000;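 active = binding more than 3 SD below its plate's average and above zero; inconclusive = below that plate limit but binding exactly zero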;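 also: hits lower antibody fragment binding to DSG3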
UHRF1 binding – UHRF1 methylated DNA binding inhibitors, primary screen, counter-screen for MBD2 inhibitor project, biochemical, TR-FRET, human UHRF1, single concentration | UHRF1 binding to methylated oligo | hit rate 0.75% among 370,000 | inhibition, % at 4.4 µM | E3 ubiquitin-protein ligase UHRF1 (Homo sapiens), Q96T88; in the data active = inhibition above about 21%;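 also: UHRF1 SRA domain binding a hemimethylated CpG hairpin DNA probe; 0% = median of test compound wells and 100% = reference inhibitor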
Target sequence (Q96T88 whole entry, looked up, the tested form may be a part): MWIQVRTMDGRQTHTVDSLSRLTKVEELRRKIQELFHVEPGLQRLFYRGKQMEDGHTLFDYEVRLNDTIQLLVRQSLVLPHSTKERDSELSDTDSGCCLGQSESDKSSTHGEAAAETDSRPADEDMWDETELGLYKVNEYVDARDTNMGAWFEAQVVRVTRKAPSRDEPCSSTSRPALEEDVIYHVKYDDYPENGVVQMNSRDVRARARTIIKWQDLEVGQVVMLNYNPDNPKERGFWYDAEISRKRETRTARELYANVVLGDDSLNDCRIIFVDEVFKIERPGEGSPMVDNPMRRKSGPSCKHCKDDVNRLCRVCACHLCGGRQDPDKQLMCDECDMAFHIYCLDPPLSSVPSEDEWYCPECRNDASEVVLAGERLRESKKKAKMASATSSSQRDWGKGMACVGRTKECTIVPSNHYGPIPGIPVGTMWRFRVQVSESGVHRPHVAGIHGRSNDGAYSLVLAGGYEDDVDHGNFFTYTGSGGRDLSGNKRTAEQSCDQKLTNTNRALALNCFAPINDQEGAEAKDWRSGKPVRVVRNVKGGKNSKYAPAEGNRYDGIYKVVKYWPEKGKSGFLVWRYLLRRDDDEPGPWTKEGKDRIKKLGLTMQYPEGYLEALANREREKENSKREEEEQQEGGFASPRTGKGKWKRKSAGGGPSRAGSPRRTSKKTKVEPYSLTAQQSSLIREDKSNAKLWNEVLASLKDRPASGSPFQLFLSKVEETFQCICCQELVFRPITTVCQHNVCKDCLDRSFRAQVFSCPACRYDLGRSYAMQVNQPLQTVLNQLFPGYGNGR
SUMO1 PPI mod – modulators of SUMO1 protein-protein interactions, primary screen, biochemical, uHTS | SUMO1 binding to a labelled peptide, TR-FRET, 1 h | inhibition, % at 20 µM | hit rate 0.33% among 360,000 | AID 602429, 2012; in the data active = inhibition above about 37%
DNMT1 block – human DNMT1 methyltransferase inhibitors, primary screen, biochemical, molecular beacon, fluorescence, HinP1I cleavage, uHTS; AID 588458, 2011; inhibition (reported as % activation of signal), % at 10 µM; hit rate 0.83% among 360,000; in the data active = inhibition above about 50%
HCV NS3 hel inh – inhibitors of HCV NS3 helicase, primary screen, biochemical, Cy5 molecular beacon fluorescence | inhibition, % at 10.9 µM | hit rate 0.56% among 290,000 | NS3 helicase DNA unwinding;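 active = inhibition above the mean of all tested compounds plus 3 SD, set per campaign, cut at about 35% in these data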;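 also: 0% = DMSO wells and 100% = thioflavine S control wells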
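System: NS3 helicase fragment of HCV / Schedule: 1 h at 25 °C / Control set: DMSO alone as 0% and 110 µM thioflavine S as 100% / Reagent: Cy5/quencher beacon DNA duplex and ATP to start / Technique: Cy5 fluorescence / Replication: singlicate / Evaluation: % inhibition of end-to-start signal ratio versus controls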
MBD2 DNA inh – inhibitors of MBD2 binding to methylated DNA, primary screen, biochemical, TR-FRET, DNA-binding domain, human | inhibition, % at 4.4 µM | hit rate 0.31% among 370,000 | MBD2 binding to methylated oligonucleotide | Methyl-CpG-binding domain protein 2 (Homo sapiens), Q9UBB5; in the data active = inhibition above about 13%
Starred values were filed as active, the others as inactive; ? = inconclusive; / = not tested or not shown; ! = a repeat was not active.

SMILES	Pemphigus Ab inh	UHRF1 binding	SUMO1 PPI mod	DNMT1 block	HCV NS3 hel inh	MBD2 DNA inh
O=C(Cn1cnc2ccccc2c1=O)NCCC(=O)N1CCC2(CC1)OCCO2	93.7	0.8	4.2	0.4	-1.6	2.8
CCC1(CC)COP(=O)(OCC(Cl)CCl)OC1 (stereo unspecified)	129.7	-0.8	3.4	5.1	/	2.8
CCc1ccc(N2C(=O)NC(=O)/C(=C\C=C\c3ccco3)C2=O)cc1	103.2	9.6	11.6	137.9*	0.3	1.5
O=C1c2ccccc2-c2cc3ccccc3cc21	94.1	-10.1	-25.4	2.5	/	-4.0
CCN(CC)P(=O)(NC(=O)C(Cl)(Cl)Cl)N(CC)CC.[Cl-].[Cl-].[Cl-].[Nd+3]	97.4	-2.4	106.7*	27.3	1.4	4.7
COC1=CC23CCCN2CCc2cc4c(cc2C3C1O)OCO4 (stereo unspecified)	/	43.0*	1.5	4.1	/	0.5
CCCCC(=O)N/N=C/c1c(O)n(Cc2ccco2)c(=O)[nH]c1=O	97.9	16.8	12.9	21.3	31.4	-1.8
CC1(C)C2([N+](=O)[O-])CN3CN(C2)CC1([N+](=O)[O-])C3	99.1	-1.7	38.6*	5.7	6.8	4.2
O/N=C1\CCC2CN(C3CCCCC3)CC2C1 (stereo unspecified)	11.8*	0.0	3.7	0.7	0.6	-5.6
CC1CN=C(NCc2ccc(F)cc2)S1 (stereo unspecified)	104.5	4.8	-0.8	0.4	-6.0	2.0
O=c1[nH]sc2cc(F)ccc12	4.9*	-3.2	5.8	-1.4	0.8	1.2
CN1C(=O)NC(=O)/C(=C/c2ccc([N+](=O)[O-])s2)C1=O	95.8	9.1	28.7	9.9	16.5	-1.6
COc1ccc(C(=O)C(Cc2ccccc2)N(C)C)cc1 (stereo unspecified)	90.9	-3.1	1.0	-1.6	5.7	-2.0
CC(=O)O[C@H]1CCC2C3CC[C@H]4[C@@H](O)[C@H](O)CC[C@]4(C)C3CC[C@@]21C (stereo partly specified)	99.3	1.1	1.3	1.9	/	-1.5
Cc1ccc(N2C(=O)NC(=O)/C(=C/c3cnn(-c4ccc(C)cc4)c3)C2=O)cc1	103.0	-0.5	5.3	1.7	-0.2	-7.0
COc1ccc(C2=NCC(=O)N(CC(=O)NCc3ccco3)c3sc4c(c32)CCCC4)cc1	76.1*	0.4	-3.9	-1.5	6.3	-6.6
COc1ccc(-c2ccc3c(c2)CN(c2cccc(Cl)c2)Cc2cnnn2-3)cc1	/	25.1*	-5.3	-9.0	/	11.4
Cc1cc2c(C(C)C)c(O)c(O)c(C=O)c2c(O)c1-c1c(C)cc2c(C(C)C)c(O)c(O)c(C=O)c2c1O	/	-4.4	57.9*	22.1	36.8*	-6.8
CCOc1ccc(N2C(=O)/C(=C/c3ccco3)C(=O)NC2=S)cc1	13.9*	/	114.4*	49.0	30.3	/
CC1([N+](=O)[O-])COP(=O)(Nc2ccccc2F)OC1 (stereo unspecified)	92.1	-2.7	-7.5	-1.8	/	-1.9
COc1ccc(-c2nc3ccc(Br)cn3c2CC(=O)N2CCCC2)cc1OC	/	23.4*	1.8	/	/	7.6
C=C1C(=O)O[C@@H]2C[C@@H](C)[C@H]3C=CC(=O)[C@]3(O)C[C@@H]12	107.3	4.4	52.5*	-31.0	/	1.7
Nc1ccc2ccc3cccc[n+]3c2c1	90.5	-298.7	-13.8	108.5*	2.9	-83.5
Cc1nnc2n1-c1ccc(Cl)cc1C(c1ccccc1)=NC2	/	/	/	/	0.4	/
Cc1cccc(C2=NCC(=O)N(CC(=O)NCc3ccco3)c3sc4c(c32)CCCC4)c1	101.3	0.4	3.5	-4.2	9.7	1.0
SMILES	Pemphigus Ab inh	UHRF1 binding	SUMO1 PPI mod	DNMT1 block	HCV NS3 hel inh	MBD2 DNA inh
COc1ccc(OC)c(N2C(=O)NC(=O)/C(=C\c3ccc([N+](=O)[O-])s3)C2=O)c1	98.8	3.1	48.0*	16.4	30.2	-3.5
Cn1cccc1C1CCCN1CC(=O)Nc1ccc(C#N)c(Cl)c1 (stereo unspecified)	126.3	0.4	2.2	-11.2	/	-1.2
CN1C(=O)NC(=O)/C(=C/c2ccc([N+](=O)[O-])o2)C1=O	103.5	65.2*	/	/	18.3	12.0
CC1(C)OC(c2ccccc2)=C/C(=C/C=C2C(=O)NC(=S)NC2=O)O1	/	-12.2	/	/	-3.9	-3.3
C=CCC1(CC)C(=O)NC(=S)NC1=O	99.7	-1.0	42.1*	2.3	/	-4.0
O=C1NC(=O)N(c2ccccc2)C(=O)/C1=C\C=C\c1ccccc1	93.7	5.4	7.5	-2.1	23.7	7.0
Cc1ccc(OP(=O)(NCc2ccccc2)Oc2ccc(C)cc2)cc1	98.8	22.7*	2.4	-2.8	-5.0	4.6
CSc1nc(N)c(N=Nc2ccc([As](=O)(O)O)cc2)c(=O)[nH]1	110.8	-0.5	39.2*	17.9	0.6	2.8
Cn1ncnc2c(=O)n(C)c(=O)nc1-2	/	/	29.2	108.8*	/	/
O=C(NC1CN2CCC1CC2)c1cc(-c2ccc(Cl)cc2)nc2ccccc12 (stereo unspecified)	/	-8.8	/	/	/	-6.0
CN(C(=O)Cc1ccc(Cl)c(Cl)c1)C(CN1CCCC1)c1cccc(OCC(=O)O)c1 (stereo unspecified)	95.2	1.4	7.7	-0.6	/	-1.2
COc1ccc(C(SCC(NC(=O)OCc2ccccc2)C(=O)O)c2ccc(OC)cc2)cc1 (stereo unspecified)	107.4	0.1	4.5	0.4	/	-3.3
CC(C)CCOP(N)(=O)Oc1ccccc1Cl (stereo unspecified)	102.0	-2.1	-0.5	-0.7	26.6	0.6
CC(=O)Nc1ccc(N=Cc2c(O)n(Cc3ccco3)c(=O)[nH]c2=O)cc1	87.7	6.3	55.2*	2.2	6.8	7.5
O=C(Cc1c(-c2ccccc2)nc2ccc(Br)cn12)N1CCCC1	/	19.2	1.9	/	/	5.8
C[N+]12CCC(CC1)C(C(O)(c1cccc(Cl)c1)c1cccc(Cl)c1)C2 (stereo unspecified)	82.2*	2.5	-5.3	-0.9	-43.1	-2.0
O=C1NC(=O)C(CCc2ccncc2)(C2CCCCC2)C(=O)N1	?	-0.9	-2.2	-0.9	5.8	-0.2
CC(C)CC(N(C)C)C1(c2ccc(Cl)cc2)CCC1 (stereo unspecified)	79.1*!	2.4	1.0	3.3	/	5.5
